Columns and labels:
Assay type in all cases: functional
Rattus norvegicus [1] = assay: Ex vivo percent inhibition against serum TXB2 production after 2 hr at dose 10 mg/kg by oral administration in rat
Rattus norvegicus [2] = assay: Ex vivo percent inhibition against serum TXB2 production after 24 hr r at dose 1 mg/kg by oral administration in rat
Outline: (§1)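 Male Sprague–Dawley rats, 7–8 weeks old, dosed orally. Controls got vehicle alone (2 mL/kg water with a little gum arabic). At 24 h, 1 mL blood was drawn from the abdominal aorta under pentobarbital anesthesia (50 mg/kg ip) and clotted 90 min at 25 °C. Serum TXB2 was measured by radioimmunoassay. % inhibition = [1 − (B/A)] × 100 versus untreated rats.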

Rattus norvegicus [3] = assay: Ex vivo percent inhibition against serum TXB2 production after 24 hr r at dose 10 mg/kg by oral administration in rat; outline: as §1

| Compound | inhibition in vivo at 10 mg/kg (Rattus norvegicus [1]) | inhibition in vivo at 1 mg/kg (Rattus norvegicus [2]) | inhibition in vivo at 10 mg/kg (Rattus norvegicus [3]) |
| --- | --- | --- | --- |
| O=C(O)CCCC/C=C(\c1ccccc1)c1ccc[n+]([O-])c1 | 85% | – | – |
| NC(=O)CCCC/C=C(\c1ccccc1)c1cccnc1 | 93% | – | – |
| O=C(O)CCCCC/C=C(\c1ccccc1)c1cccnc1 | – | 24% | – |
| COC(=O)CCCC/C=C(\c1ccccc1)c1cccnc1 | 92% | – | – |
| CC(C)(CCC/C=C(\c1ccccc1)c1cccnc1)C(=O)O | – | 14% | – |
| OCCCCC/C=C(\c1ccccc1)c1cccnc1 | 92% | – | – |
| O=C(O)CCCCCC/C=C(\c1ccccc1)c1cccnc1 | – | 17% | – |
| CC(C)CSC(CCC/C=C(\c1ccccc1)c1cccnc1)C(=O)O (stereo unspecified) | – | 8% | – |
| CCOC(=O)CCCC/C=C(\c1ccccc1)c1cccnc1 | 90% | 35% | – |
| CC(C)(CCC/C=C(/c1cccnc1)c1cccs1)C(=O)O | – | 17% | – |
| O=C(O)CCCCCCCC/C=C(\c1ccccc1)c1cccnc1 | 92% | 10% | – |
| CC(C)(O)C(CCC/C=C(\c1ccccc1)c1cccnc1)C(=O)O (stereo unspecified) | – | 37% | – |
| O=C(O)CCCC/C=C(\c1ccccc1)c1cccnc1 [(E)-ISBOGREL] | – | 53% | 90% |

Reference: ChEMBL document CHEMBL1122952, “Thromboxane synthetase inhibitors (TXSI). Design, synthesis, and evaluation of a novel series of omega-pyridylalkenoic acids” (J Med Chem, 1985)
